# HSF-1 act: HSF-1 activators, primary screen, NIH3T3-HGL cells, MG132 stress, luminescence, single point; NIH3T3-HGL HSF-1 luciferase reporter, 8 h; 100% = twice DMSO control signal; activation, % at 9 µM; 300,000 tested, 1.7% active; AID 504408, 2011;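 active = mean replicate activation of at least 50% with a set share of replicates each reaching 50%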;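 also: 0% = median of the neutral control wells and 100% = twice that signal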
# HSF1 inhib: HSF1 inhibitors in luciferase reporter cells, primary screen, cell-based, NIH3T3, luminescence. NIH3T3-HGL HSE-luciferase, MG132-induced, luminescence 8 h; active compounds read low. activity change, negative = inhibition, % at 7.5 µM (by protocol). 300,000 tested, 0.77% active;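 active = more than half of replicate wells show activity change below -50%, luminescence cut by over half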;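 also: luciferase reports HSF-1 transcriptional activity via heat shock element; 0% = median of DMSO wells and -100% = zero luminescence signal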
# HSP90 inh: HSP90 inhibitors, primary screen, cell lysate, luminescence; Heat shock protein HSP 90 (rabbit reticulocyte lysate; luciferase refolding); Rabbit reticulocyte lysate, luciferase refolding luminescence, 3 h; AID 1789, 2009; 290,000 tested, 0.91% active; inhibition, % at 5.6 µM;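 active = inhibition above the screen-wide mean plus 3 SD, computed separately per campaign, cut at about 16% in these data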;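 also: 0% = DMSO wells and 100% = 60 µM geldanamycin wells; inhibitors lower the luminescence because luciferase stays unfolded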
# Hep lipid drop: inhibitors of hepatocyte lipid droplet formation, primary screen, imaging, high-throughput imaging, BODIPY stain; AML12 mouse hepatocytes, oleate lipid droplets; inhibition, % at 6.5 µM; 240,000 tested, 0.4% active; AID 1656, 2009;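 active = lipid droplet intensity inhibited by at least 50%, with more than 500 cells counted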
#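 Assay system: AML12 mouse liver cells | Compound dosing: One dose, 6.5 µM compound | Read-out basis: Droplet intensity reduction, % inhibition | Measured by: Fluorescence imaging, 20x objective, two fields per well | Schedule: Overnight treatment with compound plus oleate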
# HCV NS3 hel inh: inhibitors of HCV NS3 helicase, primary screen, biochemical, Cy5 molecular beacon fluorescence; 290,000 tested, 0.56% active; Hepatitis C virus NS3 helicase; NS3 helicase DNA unwinding; AID 1800, 2009; inhibition, % at 10.9 µM;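 active = inhibition above the mean of all tested compounds plus 3 SD, set per campaign, cut at about 35% in these data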;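 also: 0% = DMSO wells and 100% = thioflavine S control wells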
#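 System: HCV NS3 helicase fragment; control set: DMSO and thioflavine S; technique: Cy5 fluorescence at 0 and 60 min, beacon hairpin quenching; reagent: beacon DNA duplex substrate plus ATP; replicates: singlicate; schedule: 1 h reaction at 25 °C, ATP-initiated; medium: MOPS buffer pH 6.5 with MgCl2, DTT, Tween20, BSA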
# * = called active by the depositor; nt = no result given. Sampled rows, rich in hits. Any-hit rate of the full collection: about 3.8%.
SMILES,HSF-1 act,HSF1 inhib,HSP90 inh,Hep lipid drop,HCV NS3 hel inh
CC[N+]1(CC)CC2=Cc3c(ccc4ccccc34)C(C)C2C1 (stereo not drawn),10,4,-1,-4,-15
NC(=O)c1cc[n+](CC(=O)c2ccc(NC(=O)c3ccccc3)cc2)cc1,13,-2,1,1,10
COC(=O)C1=C(C)NC(=S)NC1c1ccc(-c2cccc(Cl)c2)o1 (stereo not drawn),72*,44,0,22,27
O=C(O)c1ccc(N2C(=O)/C(=C/C=C/c3ccccc3)SC2=S)cc1,4,4,5,-1,27
Cc1cc(C(F)(F)F)nn2cnnc12,-9,0,0,-8,7
S=C(Nc1ccc2nsnc2c1)NC1CCCCC1,82*,31,7,-8,-8
Cc1nc2c(Br)c(C)nn2c2c1CCC2,-1,-2,4,-7,-18
CCc1cccc(NC(=O)C2CCCN(S(=O)(=O)c3cccs3)C2)c1 (stereo not drawn),-79,-73*,1,0,-6
COc1ccccc1CNC(=O)c1ccc2nc3[nH]c4ccccc4c3nc2c1,10,6,1,73*,-18
Cc1cc(N/N=C/c2c[nH]c3ccccc23)c2ccccc2n1,8,-2,-2,-6,-5
COc1ccc(OC)c(C(=O)c2ccc(C(=O)Nc3ccc4ccccc4c3)cc2)c1,4,-4,1,-5,-10
O=[N+]([O-])c1ccc(Sc2ccccc2)nc1,53*,17,3,1,3
CC1CCc2[nH]c3ccc(C(=O)N4CCCC(C(F)(F)F)C4)cc3c2C1 (stereo not drawn),16,3,nt,nt,nt
O=C(c1cc2c(s1)-c1ccccc1OC2)N1CCN(c2ccccc2)CC1,-70,-64*,2,nt,1
COc1cccc(NC(=O)CSc2nc3c([nH]c4ccccc43)c(=O)n2C)c1,95*,41,2,-11,6
O=C(O)c1ccc(C[n+]2c(-c3ccccc3)csc2Nc2ccccc2)cc1,17,19,-6,-1,4
COc1ccc(NC(=O)c2cc(S(=O)(=O)N3CCCC3)oc2C)cc1,30,-2,2,6,5
COc1ccc2c(c1)c(CC(=O)Nc1nnc(C3CC3)s1)c(C)n2C(=O)c1ccc(Cl)cc1,-55,-43,13,3,0
COc1ccc(C(CNC(=O)CCNC(=O)c2ccc(Br)cc2)N2CCOCC2)cc1 (stereo not drawn),-8,2,nt,nt,nt
Cc1ccc(S(=O)(=O)NCCOc2nc(N3CCOCC3)nc(N3CCOCC3)n2)cc1,58*,22,2,-1,1
Cc1cccc(C(=O)Oc2ccc(/C=N/NC(=O)c3ccccc3O)cc2)c1,55*,53,-6,-7,10
CCOC(=O)c1cc(C(=O)OCC)c(=O)[nH]c1N1CCCC1,-5,12,-1,0,-7
CSc1nsc(SCC(=O)Nc2ccc(Cl)c(C(=O)O)c2)n1,13,-6,1,-1,-2
O=C(Cn1nc(C(=O)O)c2ccccc2c1=O)Nc1ccccc1C(F)(F)F,6,-1,-2,6,16
COc1ccc2[nH]c(=O)c(CN(Cc3nnnn3Cc3ccco3)C3CCCCC3)cc2c1,24,15,3,nt,42*
SMILES,HSF-1 act,HSF1 inhib,HSP90 inh,Hep lipid drop,HCV NS3 hel inh
COc1ccc2c(c1)c(CC(=O)Nc1cc(C)ccc1C)c(C)n2C(=O)c1ccc(Cl)cc1,15,7,-2,68*,2
COc1ccc(CNC(=O)c2sc(=S)n(-c3ccccc3)c2N)cc1,-73,-67*,-7,-14,3
COC(=O)c1cc(S(=O)(=O)NCCCN2CCCC2=O)cn1C,2,-2,3,4,-8
COc1cc(NC(=O)Cc2cccs2)ccc1-n1cnnn1,76*,38,-1,6,8
Cc1occc1-c1nnc(SCC(=O)Nc2ccccc2)n1CCc1ccccc1,15,3,0,-14,-6
COc1ccc(OC)c(S(=O)(=O)Nc2ccccc2O)c1,90*,67,nt,nt,nt
CN=C(NC1CCCCC1)c1ccc(Cl)cc1,-4,-8,5,2,4
COc1ccc(/C=N/n2c(-c3cc(C)[nH]n3)n[nH]c2=S)cc1OC,-79,-74*,2,-12,-2
CCOc1ccccc1Nc1nnc(SCc2nnc(-c3cc(OC)c(OC)c(OC)c3)o2)s1,-81,-74*,-2,13,-6
O=C(CCNS(=O)(=O)c1cccc2nsnc12)NCc1ccccc1Cl,-5,-6,-1,3,3
CC(=O)N1CSCC1C(=O)NNS(=O)(=O)c1cccc(C(F)(F)F)c1 (stereo not drawn),75*,19,-1,-8,-1
OC(CNCCC(c1ccccc1)c1ccccc1)COc1ccccc1 (stereo not drawn),11,6,-1,14,-46
CCOc1c2ccc(C(=O)NCc3ccccc3OC)cc2nn1CC,-74,-66*,0,nt,-6
Cc1ccc(NC(=O)c2cc3c(=O)oc4ccccc4c3s2)nc1,97*,54,-9,23,-7
Cc1ccc2c(COC(=O)c3ccccc3Cl)cc(=O)oc2c1,101*,55,-4,5,7
Cc1ccc(N=Nc2ccc(O)cc2)c(Br)c1,61*,21,-2,-5,-8
COC(=O)c1ccc(CNC(=O)c2ccc(OCC(=O)N3CCOCC3)c(OC)c2)cc1,-13,-1,nt,nt,nt
COc1ccc(N(C)C(=O)CN(C)S(=O)(=O)c2ccc3c(c2)c(=O)n(C)c(=O)n3C)c(OC)c1,-54,-44,-1,-6,-1
Fc1cccc(-c2nnn3c2nc(Cl)c2ccccc23)c1,454*,356,6,-4,0
CC(=Nc1ccc(C)cc1C)c1sc2ccccc2c1O,53*,12,0,-10,-6
CCOC(=O)CNc1c(-c2ccc(O)cc2)nc2ccc(Cl)cn12,72*,62,-2,2,4
O=C(CC(=O)c1ccccc1[N+](=O)[O-])c1ccccc1,-76,-70*,nt,nt,nt
COc1ccc(-n2ncc3c(N4CCN(c5cccc(C)c5C)CC4)ncnc32)cc1,3,-1,0,1,7
Fc1ccc(Nc2ccnc(Nc3ccc(F)cc3)n2)cc1,72*,32,-2,-9,-93
Cc1ccc(S(=O)(=O)N2CC(O)CC2C(=O)O)cc1 (stereo not drawn),-1,-10,-1,nt,7
Cc1c(O)ccc(/C(Cc2ccc3ccccc3n2)=N\O)c1O,70*,38,1,nt,-7
